Here are results for 5 compounds from ChEMBL document CHEMBL1151701, “Discovery of new pyridoacridine alkaloids from Lissoclinum cf. badium that inhibit the ubiquitin ligase activity of Hdm2 and stabilize p53” (Bioorg Med Chem, 2008).

Calls of active or inactive are those of the source. The rule behind the calls is not given here.

The target in data set [1] is T1, E3 ubiquitin-protein ligase Mdm2 (Homo sapiens, UniProt Q00987). The experiment in a line: Inhibition of GST fused human Hdm2 assessed as polyubiquitylation by electrochemiluminescence assay. Put shortly: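 Cell-free ubiquitylation. Lysate GST-Hdm2 captured on glutathione-coated wells for 1 h at RT. E1/UbcH5B were pre-charged with ubiquitin, ATP and DTT in PBS for 30 min, then added with sample for 30 min at RT. Read-out was ruthenium anti-polyubiquitin electrochemiluminescence, normalised between no-inhibitor (0%) and EDTA (100%). Tested at 100–0.02 µg/mL in quadruplicate.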
Target sequence in this assay (Q00987 whole entry, the tested form may be a part): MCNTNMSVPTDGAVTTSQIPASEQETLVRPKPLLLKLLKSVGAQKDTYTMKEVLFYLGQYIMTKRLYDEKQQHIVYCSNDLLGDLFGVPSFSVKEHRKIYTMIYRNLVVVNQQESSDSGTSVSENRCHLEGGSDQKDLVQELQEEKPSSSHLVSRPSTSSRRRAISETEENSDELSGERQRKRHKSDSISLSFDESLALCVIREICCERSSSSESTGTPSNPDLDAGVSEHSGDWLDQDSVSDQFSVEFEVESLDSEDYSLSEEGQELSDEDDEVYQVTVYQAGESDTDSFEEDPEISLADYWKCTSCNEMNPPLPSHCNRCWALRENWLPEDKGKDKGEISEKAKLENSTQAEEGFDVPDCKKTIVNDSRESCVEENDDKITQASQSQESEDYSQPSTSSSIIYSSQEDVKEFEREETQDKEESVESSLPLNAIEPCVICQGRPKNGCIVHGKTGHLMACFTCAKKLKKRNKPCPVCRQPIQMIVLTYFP

Data set [2] has as its target T1, E3 ubiquitin-protein ligase Mdm2. The experiment in a line: Inhibition of GST fused human Hdm2 in human RPE cells at 1 to 10 uM after 8 hrs by immunoblotting. The data set is classed as cell-based. Summed up:
(§1)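 Tert-immortalized human retinal pigment epithelial (RPE) cells exposed to compound (1–10 µM) or 50 µM ALLN for 8 h. Cells lysed in RIPA buffer, post-nuclear supernatants resolved by SDS-PAGE, then immunoblotted for p53, Hdm2 and β-actin as loading control.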
Target sequence in this assay (Q00987 whole entry, looked up, the tested form may be a part): as the sequence (Q00987 whole entry, the tested form may be a part) above

For data set [3] the target is unchanged. The data set can be described thus: Inhibition of GST fused human Hdm2 in human RPE cells assessed as increase in p53 level at 1 to 10 uM after 8 hrs by immunoblotting. The data set is classed as cell-based. Summed up: as §1
Target sequence in this assay (Q00987 whole entry, looked up, the tested form may be a part): as the sequence (Q00987 whole entry, the tested form may be a part) above
The target is the same in data set [4]. The experiment in a line: Inhibition of GST fused human Hdm2 expressed in p53 and mdm2-deficient mouse embryo fibroblasts under control of p53-independent promotor at 10 uM after 8 hrs by immunoblotting. Put shortly:
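p53−/−mdm2−/− mouse embryo fibroblasts transiently transfected with Hdm2 plasmid under a CMV promoter. 48 h later they were treated with 10 µM compound for 8 h, and Hdm2 and β-actin were measured by immunoblotting.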
Target sequence in this assay (Q00987 whole entry, looked up, the tested form may be a part): as the sequence (Q00987 whole entry, the tested form may be a part) above

Data set [5] has the same target. The data set can be described thus: Inhibition of GST fused human Hdm2 in human RPE cells assessed as increase in p53 level at 10 uM after 8 hrs by immunoblotting.
Target sequence in this assay (Q00987 whole entry, looked up, the tested form may be a part): as the sequence (Q00987 whole entry, the tested form may be a part) above
Data set [6] shares this target. The data set can be described thus: Inhibition of GST fused human Hdm2 in human RPE cells at 10 uM after 8 hrs by immunoblotting.
Target sequence in this assay (Q00987 whole entry, looked up, the tested form may be a part): as the sequence (Q00987 whole entry, the tested form may be a part) above
Data set [7] shares this target. The data set can be described thus: Inhibition of GST fused human Hdm2 in human RPE cells assessed as increase in p53 level after 8 hrs by immunoblotting. The data set is classed as cell-based. Summed up:
as §1
Target sequence in this assay (Q00987 whole entry, looked up, the tested form may be a part): as the sequence (Q00987 whole entry, the tested form may be a part) above

For data set [8] the target is unchanged. The experiment in a line: Inhibition of GST fused human Hdm2 in human RPE cells after 8 hrs by immunoblotting. Format: cell-based. Put shortly: as §1
The target is the same in data set [9]. The experiment in a line: Inhibition of GST fused human Hdm2 in human RPE cells assessed as increase in p53 level at 1 uM after 8 hrs by immunoblotting. The data set is classed as cell-based. Summed up: as §1
A short description of data set [10]: Cytotoxicity against human RPE cells assessed as increase in p53 level at 10 uM after 8 hrs by immunoblotting. The data set is classed as cell-based. Put shortly:
as §1

The nature of data set [11]: Cytotoxicity against human RPE cells at 10 uM. The data set is classed as cell-based. Summed up:
as §1

Data set [12] relates to A9. The experiment in a line: Cytotoxicity against p53-deficient mouse A9 cells at 5 to 20 uM after 20 hrs by trypan blue exclusion assay. The data set is classed as cell-based. The conditions noted are these: a9, 20 h. Put shortly: (§2)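 p53-deficient (A9) and wild-type p53 (C8) mouse embryo fibroblasts treated 20 h with compound at 5–20 µM. Cell death by trypan blue exclusion. Mean and standard deviation of three independent experiments.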

The subject of data set [13] is HCT-116. The experiment in a line: Cytotoxicity against p53-deficient human HCT 116 cells at 5 to 20 uM after 20 hrs by trypan blue exclusion assay. Format: functional, cell-based.
Data set [14] addresses T1, E3 ubiquitin-protein ligase Mdm2. The experiment in a line: Inhibition of Hdm2-mediated p53 degradation in human U2-OS cells co-transfected with p53-Hdm2 after 8 hrs by immunoblotting. Format: cell-based. Conditions: U2OS.
Data set [15] shares this target. The data set can be described thus: Inhibition of GST fused human Hdm2 in human HCT 116 cells expressing wild type p53 assessed as prevention of N-acetyl-leucyl-leucyl-norleucinal-induced accumulation of ubiquitylated p53 accumulation. The data set is classed as cell-based.
Data set [16] is described as follows: Cytotoxicity against wild type p53-proficient mouse C8 cells at 5 to 20 uM after 20 hrs by trypan blue exclusion assay. Format: cell-based. The conditions noted are these: c8, 20 h. Put shortly: as §2
Data set [17] deals with T1, E3 ubiquitin-protein ligase Mdm2. The experiment in a line: Inhibition of Hdm2-mediated p53 degradation in human U2OS cells co-transfected with p53-Hdm2 at 50 uM after 8 hrs by immunoblotting. Format: cell-based.
For data set [18], the system named is HCT-116. The data set can be described thus: Cytotoxicity against p53-proficient human HCT 116 cells at 5 to 20 uM after 20 hrs by trypan blue exclusion assay. Format: functional, cell-based.
For data set [19], the system named is U2OS. The data set can be described thus: Induction of apoptosis in human U2OS cells assessed as activation of p53-dependent transactivation by luciferase reporter gene assay at 1 to 10 uM after 22 hrs. Format: functional, cell-based. Put shortly:
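U2OS-pG13 p53-reporter cells incubated 22 h with compound (1–10 µM) or 1 µg/ml adriamycin. Cells lysed in reporter lysis buffer and spun at 14,000 g for 20 min; luciferase activity of supernatant read as RLU. Mean and standard deviation of three independent experiments.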

Data set [20] is described as follows: Cytotoxicity against human RPE cells transformed with adenovirus E1A at 3 to 25 uM after 17 hrs by trypan blue exclusion assay. Format: cell-based. Summed up: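 Parental RPE and adenovirus E1A-transformed RPE cells incubated 17 h with compound (3–25 µM) or 1 µg/ml adriamycin. Cell death scored by trypan blue exclusion. Mean and standard deviation of three independent experiments.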

With `COc1c(C)c(CCN(C)C)c2c(c1OC)SSSSS2`, in data set [1], the IC50 turned out to be 121 µM. The result in [2] and in data set [3] was inactive.

On to `CSC1=C(CCN)c2nc3ccccc3c3ccnc(c23)C1=O` [DIPLAMINE B], for which the result in [4], in data set [5] and in data set [6] was Active. Moreover, in data set [1], the half-maximal inhibitory concentration (IC50) came to 101 µM. For the same compound, the Activity entry in [7] and in [8] was “Dose-dependent effect” throughout.

For the compound `COc1cc(CCN(C)C)c2c(c1O)SSSSS2` [ISOLISSOCLINOTOXIN B], the IC50 in data set [1] was found to be 58.6 µM. For the same compound, the outcome in data set [9] was inactive. The Activity entry in data set [10] is reported as “Active”; in data set [11] it was “Toxic”.

Take `NCCc1c2c(c3nccc4c3c1Nc1ccccc1-4)OCS2` [LISSOCLINIDINE B]: the outcome in [4], in data set [5], in data set [15], in data set [6] and in data set [18] was Active. Also, the Activity result in data set [12] is “Not Active”; in data set [14], “Dose-dependent effect”; in data set [16] it was “Active”; in data set [7], “Dose-dependent effect”; in [8] it was “Dose-dependent effect”; in [19] it was “Dose-dependent effect”. Moreover, the Activity result in data set [20] is on record as “Dose-dependent effect”. Moreover, the result in data set [13] and in [17] was inactive.

With `COc1cc(CCN)c2c(c1OC)SSSSS2` [VARACIN], in [1], the IC50 is over 295 µM. Moreover, the outcome in [2] and in [3] was inactive.
